Active and inactive are the calls of the source. No cut-off for these calls is given here.
Assays:
Assay type in all cases: cell-based
[1] = target: T1, NF-kappa-B inhibitor alpha (Homo sapiens) (UniProt P25963); experiment: Inhibition of TNFalpha-induced IkappaB-alpha phosphorylation in human K562/ADR cells assessed as decrease in NKkappaB activity at 0.3 uM measured at 12 to 48 hrs by Western blot analysis
T1 sequence (whole entry): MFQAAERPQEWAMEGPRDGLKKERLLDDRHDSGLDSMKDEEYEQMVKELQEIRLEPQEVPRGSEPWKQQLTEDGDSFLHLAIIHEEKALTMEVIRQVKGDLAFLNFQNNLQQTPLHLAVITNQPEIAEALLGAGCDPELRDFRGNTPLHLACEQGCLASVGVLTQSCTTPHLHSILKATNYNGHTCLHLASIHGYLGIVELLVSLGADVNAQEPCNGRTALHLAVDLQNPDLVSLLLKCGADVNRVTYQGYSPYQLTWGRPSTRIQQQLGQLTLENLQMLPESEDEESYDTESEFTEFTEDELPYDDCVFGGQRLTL
Outline: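 K562/ADR cells incubated with 0.3 μM for 0–48 h, then TNF-α for 30 min. Lysates blotted for phospho-IκB-α Ser32/36 (1:1000) and β-actin, detected by ECL. Densities normalised to β-actin; three experiments.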

[2] = Inhibition of NFkappaB signaling in human K562/ADR cells assessed as inhibition of TNFalpha-induced MDR1 expression at 0.3 uM after 24 hrs by Western blot analysis
Outline: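 K562/ADR cells incubated 24 h with 0.3 μM plus 5 nM TNF-α. Lysates blotted for MDR1 (1:100) with β-actin (1:500) as loading control, detected by ECL. Densities normalised to β-actin; three experiments.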

[3] = Inhibition of NFkappaB signaling in human K562/ADR cells assessed as inhibition of TNFalpha-induced MDR1 promoter activity at 0.1 to 0.3 uM after 24 hrs by luciferase reporter gene assay
Outline: (§1)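 Cells plated overnight, then transiently co-transfected with hMDR1-Luc or NF-κB-Luc plus pRL-SV Renilla plasmid by lipofection. Exposed to compound and TNF-α for 24 h. Firefly luciferase normalised to Renilla in a dual-luciferase readout.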

[4] = Inhibition of NFkappaB signaling in human K562/ADR cells assessed as inhibition of TNFalpha-induced NFkappaB promoter activity at 0.1 to 0.3 uM after 24 hrs by luciferase reporter gene assay; outline: as §1
[5] = Inhibition of NFkappaB signaling-mediated MDR1 activity in human K562/ADR cells assessed as increase in intracellular accumulation of adriamycin at 0.3 uM incubated for 24 hrs followed by adriamycin addition measured after 1 hr by flow cytometric analysis relative to K562 cells
Outline: (§2)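 K562/ADR cells, 4 × 10^6 per well, pretreated with 0.3 μM for 24 h at 37 °C; K562 and untreated K562/ADR run alongside. All incubated with 25 μM ADR for 1 h at 37 °C and washed three times with ice-cold PBS. ADR autofluorescence read by flow cytometry (ex 488 nm, em 575 nm) as mean intensity; three experiments.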

[6] = Inhibition of NFkappaB signaling-mediated MDR1 activity in human K562/ADR cells assessed as increase in intracellular accumulation of adriamycin at 0.3 uM incubated for 24 hrs followed by adriamycin addition measured after 1 hr by flow cytometric analysis (reference value: 46.3%); outline: as §2
[7] = Inhibition of NFkappaB signaling in human K562/ADR cells assessed as downregulation of MDR1 expression at 0.3 uM measured after 24 to 48 hrs by Western blot analysis
Outline: (§3)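 K562/ADR cells treated with 0.3 μM for 0–48 h, or with various concentrations for 24 h, at 37 °C. Total protein extracted and 60 μg run on 10% SDS-PAGE, then PVDF. Blots probed with MDR1 antibody (1:100) and β-actin (1:500), detected by ECL. Band density normalised to β-actin; triplicate.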

[8] = Inhibition of NFkappaB signaling in human K562/ADR cells assessed as downregulation of MDR1 expression at 0.3 uM measured for 24 hrs by Western blot analysis; outline: as §3
[9] = Inhibition of NFkappaB signaling in human K562/ADR cells assessed as downregulation of MDR1 mRNA expression at 0.3 uM measured after 24 to 48 hrs by qRT-PCR analysis
Outline: (§4)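 K562/ADR cells exposed to 0.3 μM for 0–48 h, or to various concentrations for 24 h. RNA isolated with TRIzol, then qRT-PCR: 95 °C 30 s, then 40 cycles of 95 °C 5 s and 60 °C 20 s. MDR1 quantified by ΔΔCT against β-actin; triplicate.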

[10] = Inhibition of NFkappaB signaling in human K562/ADR cells assessed as downregulation of MDR1 mRNA expression at 0.3 uM measured for 24 hrs by qRT-PCR analysis; outline: as §4
[11] = Inhibition of NFkappaB signaling-mediated MDR1 activity in human K562/ADR cells assessed as potentiation of adriamycin-induced cytotoxicity after 48 hrs by MTT assay
K562 = experiment: Cytotoxicity against human K562 cells assessed as cell viability after 48 hrs by MTT assay
Outline: (§5)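 Cells grown in RPMI 1640 with 10% FBS at 37 °C, 5% CO2; K562/ADR kept off ADR for 2 weeks before use. Cells seeded at 4 × 10^3 per well, exposed to 0.1–100 μM for 48 h. MTT added for 4 h, then SDS–isobutanol–HCl solubilisation overnight, absorbance read at 570 nm. IC50 from three experiments.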

[12] = Cytotoxicity against human K562/ADR cells assessed as cell viability after 48 hrs by MTT assay; outline: as §5

With C[C@@H]1CC[C@@]2(OC1)O[C@H]1C[C@H]3[C@@H]4CC=C5C[C@@H](O[C@@H]6O[C@H](CO)[C@@H](O[C@@H]7O[C@@H](C)[C@H](O)[C@@H](O)[C@H]7O)[C@H](O)[C@H]6O[C@@H]6O[C@@H](C)[C@H](O)[C@@H](O)[C@H]6O)CC[C@]5(C)[C@H]4CC[C@]3(C)[C@H]1[C@@H]2C [DIOSCIN] the inhibition [1] was “Active”, the inhibition [2] was “Active” and the inhibition [3] was “Active”. The inhibition [4] was “Active”, the inhibition [5] was 59.8% and the inhibition [6] was 78.4%. For the same molecule, the inhibition [7] was 84.7%, the inhibition [8] was 91.4% and the inhibition [9] was 97.8%. For the same molecule, the inhibition [10] was 93.1%, the inhibition [11] was “Active” and the IC50 (K562; Homo sapiens, K562, 48 h) was 4.7 µM. For the same molecule, the IC10 (K562; human, k562, 48 h) was 0.4 µM, the IC50 ([12]; Homo sapiens, K562/Adr) was 3.3 µM and the IC10 ([12]; human, k562/adr) was 0.3 µM.
